Converted amounts (≈) assume the structure as drawn.
Experiments:
Candida albicans [1] = assay: Antifungal activity against wild type Candida albicans Al-1 after 48 hrs by NCCLS M27A method; assay type: functional
Outline: (§1)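 Yeast-like strain grown on SD agar at 30 °C. One colony cultured overnight in SD broth at 30 °C to OD600 0.6–0.9, then diluted 1:5000 in SD broth. Broth microdilution from 20 mg/mL stocks in 95% EtOH, with 4-fold serial dilution and a no-compound negative column. Incubated 30 °C, 48 h. MIC is the lowest concentration giving ≥80% growth reduction.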

Scedosporium boydii = assay: Antifungal activity against Pseudallescheria boydii after 48 hrs by NCCLS M27A method; assay type: functional
Outline: (§2)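 Filamentous fungi grown on Sabouraud dextrose (SD) agar at 30 °C. Hyphae-containing agar block blended in SD broth, then diluted 1:5000 in SD broth. Broth microdilution in SD broth from 20 mg/mL stocks in 95% EtOH, with 4-fold serial dilution and a no-compound negative column. Incubated 30 °C, 48 h. MIC is the lowest concentration giving ≥80% growth reduction.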

Scheffersomyces shehatae = assay: Antifungal activity against Candida shehatae after 48 hrs by NCCLS M27A method; assay type: functional; outline: as §1
Candida albicans [2] = assay: Potentiation of drimane-type sesquiterpene-induced antifungal activity against wild type Candida albicans Al-1 assessed as fractional inhibition concentration index; assay type: functional
Outline: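 Broth microdilution in Sabouraud dextrose broth against C. albicans Al-1 (wild type), incubated at 30 °C for 48 h. Each sesquiterpene was tested alone, dillapiol alone, and the two combined at 1:5. A one-row 2-fold serial dilution started at 1000 µg/mL. MIC was the lowest concentration giving ≥80% growth reduction. FICI = FIC of dillapiol + FIC of compound, where FIC = MIC in combination / MIC alone.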

Cryptococcus neoformans = assay: Antifungal activity against Cryptococcus neoformans after 48 hrs by NCCLS M27A method; assay type: functional; outline: as §1
Candida albicans [3] = assay: Antifungal activity against azole-resistant Candida albicans D10 after 48 hrs by NCCLS M27A method; assay type: functional; outline: as §1
Exophiala dermatitidis = assay: Antifungal activity against yeast-like Wangiella dermatitidis after 48 hrs by NCCLS M27A method
Candida albicans [4] = assay: Antifungal activity against wild type Candida albicans Al-1 in presence of dillapiol; assay type: functional
Outline: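 Synergy run by a similar broth-microdilution MIC method in C. albicans Al-1. One-row 2-fold serial dilution starting at 1000 µg/mL, testing compound alone, dillapiol alone, and compound plus dillapiol (1:5). FIC is the MIC in combination divided by the MIC alone. FICI is the dillapiol FIC plus the compound FIC.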

Saccharomyces cerevisiae = assay: Antifungal activity against Saccharomyces cerevisiae after 48 hrs by NCCLS M27A method; assay type: functional; outline: as §1
Alternaria alternata = assay: Antifungal activity against Alternaria alternata after 48 hrs by NCCLS M27A method; assay type: functional; outline: as §2
Candida albicans [5] = assay: Antifungal activity against azole-resistant Candida albicans CN1A after 48 hrs by NCCLS M27A method; assay type: functional; outline: as §1

Structure (SMILES) | MIC (Candida albicans [1]) [µg/mL] | MIC (Scedosporium boydii) [µg/mL] | MIC (Scheffersomyces shehatae) [µg/mL] | fractional inhibitory concentration index (FICI) (Candida albicans [2]) | MIC (Cryptococcus neoformans) [µg/mL] | MIC (Candida albicans [3]) [µg/mL] | MIC (Exophiala dermatitidis) [µg/mL] | MIC (Candida albicans [4]) [µg/mL] | MIC (Saccharomyces cerevisiae) [µg/mL] | MIC (Alternaria alternata) [µg/mL] | MIC (Candida albicans [5]) [µg/mL]
COc1ccc2cc3[n+](cc2c1OC)CCc1cc2c(cc1-3)OCO2.[Cl-] [BERBERINE CHLORIDE] | 31.3 | 62.5 | 7.8 | 0.5 | 31.3 | 31.3 | 31.3 | 15.6 | 78.1 | 125 | 15.6
CC(=O)O[C@@H]1C=C(C=O)[C@](O)(C=O)[C@@]2(C)CCCC(C)(C)[C@H]12 [CINNAMODIAL] | 62.5 (≈ 203 µM) | 125 (≈ 405 µM) | 31.3 (≈ 102 µM) | 0.3 | 31.3 (≈ 102 µM) | 15.6 (≈ 50.6 µM) | 15.6 (≈ 50.6 µM) | 15.6 | 31.3 (≈ 102 µM) | 3.9 (≈ 12.6 µM) | 62.5 (≈ 203 µM)
CC(=O)O[C@@H]1C=C2C(=O)OC[C@]2(O)[C@@]2(C)CCCC(C)(C)[C@H]12 [CINNAMOSMOLIDE] | 1250 (≈ 4050 µM) | 78.1 (≈ 253 µM) | 625 (≈ 2030 µM) |  | 625 (≈ 2030 µM) | 156 (≈ 506 µM) | 313 (≈ 1020 µM) |  | 1250 (≈ 4050 µM) |  | 23.4 (≈ 75.9 µM)
C=CCc1cc2c(c(OC)c1OC)OCO2 [DILLAPIOLE] | 500 (≈ 2250 µM) |  |  |  |  |  |  |  |  |  | 
CC(=O)N1CCN(c2ccc(OCC3COC(Cn4ccnc4)(c4ccc(Cl)cc4Cl)O3)cc2)CC1 (centres undefined) [KETOCONAZOLE] | 0.4 (≈ 0.753 µM) | 93.8 (≈ 177 µM) |  |  | 0.04 (≈ 0.0753 µM) | 93.8 (≈ 177 µM) | 31.3 (≈ 58.9 µM) |  | 1.2 (≈ 2.26 µM) |  | 93.8 (≈ 177 µM)
CC1(C)CCC[C@@]2(C)[C@H]1[C@@H](O)C=C(C=O)[C@]2(O)C=O [MUKAADIAL] | 1000 (≈ 3750 µM) |  |  | 0.8 |  |  |  | 250 |  |  | 
CC(=O)O[C@H]1C=C(C=O)[C@](O)(C=O)[C@@]2(C)[C@H](OC(C)=O)CCC(C)(C)[C@H]12 [PARRITADIAL] | 1000 (≈ 2730 µM) |  |  | 1.5 |  |  |  | 250 |  |  | 
